Compound activity: PubChem, several laboratories
CHOP UPR activ: apoptotic UPR (CHOP) activation; CHO-CHOP luciferase reporter, luminescence; percent of tunicamycin response over DMSO baseline; activation, % at 10 µM; hit rate 0.34% among 330,000;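 active means at 10 µM dose, activation of 40% or more, normalized to positive control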;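 further: 100% = tunicamycin at 10 µg/mL and 0% = DMSO alone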
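Test system: CHO CHOP reporter cells. Input: 500 CHO-CHOP cells per well. Medium: F12 with 10% FBS. Technique: luciferase luminescence. Measure: percent activation relative to tunicamycin control. Dosing: 10 µM compound, 0.5% DMSO. Timing: 16-18 h cell attachment, then 6 h compound exposure, 37 °C.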
XBP1 UPR activ: activators of adaptive arm of unfolded protein response (XBP1). activation, % at 20 µM. CHO-XBP1 luciferase reporter, IRE1-XBP1 UPR activation, luminescence; percent of tunicamycin response, DMSO as zero. AID 463104. hit rate 0.33% among 330,000;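 active means versus positive control, 20 µM dose yields 30% or more activation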;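 further: 100% = tunicamycin at 10 µg/mL and 0% = DMSO only wells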
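incubation = overnight seeding at 37 °C, 6 h compound treatment at 37 °C | assay system = CHO-XBP1 cells stably carrying IRE1-XBP1-driven luciferase reporter | input = 1000 cells per well | detection = luciferase luminescence | dosing = single point, 20 µM final compound, 1% DMSO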
CHOP inhibitor: blocks CHOP induction under ER stress; CHO-K1 CHOP-promoter luciferase, tunicamycin-induced, 15-18 h; inhibition, % at 10 µM; hit rate 3.8% among 220,000;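 active means compounds that reduced the stress-induced luciferase reporter signal by more than about 70% of percent inhibition, limit read from the data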;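 further: 0% = tunicamycin plus vehicle and 100% = wells without tunicamycin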
PvdQ acylase: blocks Pseudomonas aeruginosa PvdQ acylase activity; hit rate 0.063% among 340,000; inhibition, % at 10 µM; AID 488965; purified PvdQ acylase, fluorescence plate reader; in the data active means inhibition above about 30%, passing the limit was not always enough;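 further: 0% = vehicle neutral wells and 100% = reference inhibitor wells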
UPR XBP1 confirm: adaptive UPR (XBP1) activation, confirmed | shares compounds with XBP1 UPR activ | CHO-XBP1 IRE1-XBP1 luciferase reporter, luminescence | activation, % at 20 µM | hit rate 63% among 1,000 | AID 485299;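 active means reporter signal at least 30% of the positive control's activation in two or more of four replicate wells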;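 further: plate controls were DMSO negative control for no effect and tunicamycin 10 µg/mL positive control for full effect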
Numbers without * were called inactive; · = not tested or not shown. This excerpt belongs to a sample that is enriched for hits.

SMILES	CHOP UPR activ	XBP1 UPR activ	CHOP inhibitor	PvdQ acylase	UPR XBP1 confirm
O=c1c(Cl)c(N2CCCCC2)cnn1-c1nc2ccccc2[nH]1	-10	-7	58	-6	·
C#CCn1c(=NC(=O)c2ccc(Cl)s2)sc2cccc(OC)c21	10	136*	79*	-4	112*
COc1ccccc1C1C([N+](=O)[O-])=CC([N+](=O)[O-])=CN1C (centres undefined)	25	51*	43	-12	0
COC(=O)c1nn(-c2ccccc2)nc1-c1nn(-c2ccccc2)nc1C(=O)OC	5	39*	-13	-22	18
Cc1c(CCOC(=O)CC23CC4CC(CC(C4)C2)C3)sc[n+]1CC(=O)c1ccc(Br)cc1	3	34*	-25	-8	1
CC1=Nc2ccccc2/C1=C\c1sc(Nc2ccc(C)cc2)nc1O	4	33*	-33	-13	40*
Cn1nnnc1Sc1ncnc2scc(-c3ccc(Br)cc3)c12	18	100*	·	2	141*
CCOC(=O)c1c(Nc2ccc(Cl)cc2)sc(/C=C2\C=Nc3ccccc32)c1O	4	38*	76*	-5	15
O=C(Nc1ccc(F)cc1)Nc1nnc(-c2ccncc2)s1	5	-1	47	-5	·
C=CCn1c(NC(=O)c2ccccc2Cl)c(C#N)c2nc3ccccc3nc21	0	35*	-16	-11	-1
Cc1ccc(-c2cc(C(F)F)n3ncc(C(=O)N4CCc5ccccc54)c3n2)cc1	0	47*	6	2	126*
CN(Cc1ccccc1)S(=O)(=O)c1ccc(N2CCCC2=O)cc1	-1	1	·	-16	·
CCOC(=O)CSc1nnc2c3ccccc3n(C)c2n1	0	2	·	-13	·
Cc1cc(NS(=O)(=O)c2ccc(NC(=O)c3ccccc3C)cc2)no1	0	-1	·	7	·
Brc1cc(Br)c2ncnc(N3CCCCC3)c2c1	-1	59*	66	8	41*
O=C(/C=C/c1cn(-c2ccccc2)nc1-c1cccc(Cl)c1)N1CCN(c2ccccn2)CC1	3	3	46	-2	·
CC(C)[C@H]1C(=O)Nc2ccccc2N1C(=O)N[C@@H](Cc1ccccc1)C(=O)N[C@H](C(=O)O)c1ccccc1	2	0	·	-17	·
CCN(Cc1ccccc1)S(=O)(=O)c1ccc(C(=O)N(CCCN(C)C)c2nc3cc(C)cc(C)c3s2)cc1	24	18	·	-1	·
Cc1cccn2c(=O)c3cc(C(=O)NC4CCCCCC4)sc3nc12	2	355*	·	-4	97*
Nc1ncnc2c1ncn2[C@@H]1O[C@H](CNCc2c(OCc3ccccc3F)ccc3ccccc23)[C@@H](O)[C@H]1O	-1	1	·	0	·
c1nc2n(n1)C1=C(CCCC1)C1(CCCCC1)N2	-1	3	19	5	·
Cc1cc(C)c2c(c1)/C(=N\N=c1\sc3ccccc3n1C)C(=O)N2	18	30*	69	-13	28
CCOc1cc(/C=C(\C#N)c2[nH]nc(N)c2C#N)ccc1O	18	32*	27	-4	51*
O=C1O/C(=C\c2ccccc2)c2ccccc21	5	6	-6	4	·
Nc1nc(Nc2cccc(F)c2)nc2ccccc12	19	40*	21	-10	42*
SMILES	CHOP UPR activ	XBP1 UPR activ	CHOP inhibitor	PvdQ acylase	UPR XBP1 confirm
COc1ccc(C(CCNC(C)c2ccccc2)c2ccc(F)cc2)cc1 (centres undefined)	2	46*	15	1	63*
COc1ccccc1NC(=O)c1cc(C(=O)Nc2ccccc2OC)cc(N2C(=O)CCC2=O)c1	0	4	13	1	·
Cc1nnc(N2CCCC(C(=O)Nc3cc(F)ccc3F)C2)c2nn(-c3ccccc3)c(C)c12 (centres undefined)	5	41*	·	-13	0
Cn1c(/C=C/c2ccc(Cl)cc2Cl)c([N+](=O)[O-])c(=O)n(C)c1=O	26	38*	·	-19	39*
O=S(Cc1cc(Oc2ccccc2)nc(-c2ccccc2)n1)c1ccccc1 (centres undefined)	-1	4	41	-6	·
C/C=C(\C)CN1CCC(n2nccc2NC(=O)CCOc2ccccc2)CC1	2	-5	·	4	·
CO/N=C(\C(=O)N[C@@H]1C(=O)N2C(C(=O)O)=C(CSc3nc(=O)c(O)nn3C)CSC12)c1csc(N)n1 (some centres undefined)	·	·	-16	·	·
Cc1cccc(OCC(=O)Nc2ccc3c4c(cccc24)CC3)c1C	3	3	-31	-14	·
CCCCN(CC)S(=O)(=O)c1ccc(C(=O)N(CCCN(C)C)c2nc3cc(C)cc(C)c3s2)cc1	4	45*	87*	-2	36*
CC(C)N(C(=O)CSc1nc2ccccc2n1Cc1ccc(F)cc1)C(C)C	-4	1	18	-20	·
CC(C)N(C(=O)[C@H]1C[C@H](CC(=O)NCc2cccc(C(F)(F)F)c2)C(=O)N2CCc3c([nH]c4ccc(Cl)cc34)[C@]12C)C(C)C	9	55*	·	-15	70*
COc1ccccc1Nc1ncnc2c1cnn2-c1cccc(C)c1	6	0	-20	-9	·
CCc1nc2ccccc2[nH]c1=O	2	-3	-18	-8	·
O=[N+]([O-])c1cc(-c2ccc(/C=N/c3nc4ccccn4c3-c3ccco3)o2)ccc1Cl	18	101*	91*	-5	98*
Cc1cc(C)nc(NS(=O)(=O)c2ccc(NC(=O)c3cc4c(=O)n5cccc(C)c5nc4n3C)cc2)n1	10	101*	·	-10	4
O=C(Nc1ccc(S(=O)(=O)N2CCOCC2)cc1)c1cc(-c2cc(Cl)ccc2O)n[nH]1	1	9	2	-12	·
COCCOC(=O)c1c(C)oc2ccc(OC(=O)c3ccc4c(c3)OCO4)cc12	8	76*	69	-17	0
Cc1cccc(Cn2c(=O)n(Cc3ccco3)c(=O)c3ccccc32)c1	1	-4	52	-17	·
O=C(NCc1ccc2c(c1)OCO2)c1ccc(CS(=O)(=O)c2cccc(C(F)(F)F)c2)o1	0	0	30	-12	·
CC1CCN(Cc2c(C(=O)N/N=C/c3ccc(C(C)C)cc3)nnn2-c2nonc2N)CC1	3	36*	·	3	74*
CC(=O)Nc1sc(C)c(C)c1C(=O)OCC(=O)Nc1cccc(C)c1	1	37*	·	-12	5
Cc1ccc(-c2csc(/C(C#N)=C/Nc3ccc4c(c3)OCCO4)n2)cc1	3	33*	21	-6	30
C=CCN=C1S/C(=C/c2cccc([N+](=O)[O-])c2)C(=O)N1CC=C	9	33*	-9	3	47*
COc1ccc(/C=C/C(=O)NC(=S)Nc2ccc(S(=O)(=O)Nc3cc(OC)ncn3)cc2)cc1	·	·	20	-12	·
Cc1cc(NC(=O)c2cncc(Br)c2)ccc1NC(=O)c1cc2ccccc2o1	26	35*	·	-17	81*
OC(COc1ccccc1)CN1CCN(C(c2ccccc2)c2ccccc2)CC1 (centres undefined)	-1	-5	·	4	·
Cc1ccc(N(C)S(=O)(=O)c2c[nH]c3ccc([N+](=O)[O-])cc23)cc1	0	-3	·	-22	·
CNC(=O)CSc1nnc(C(C)C)n1C	0	-4	21	-9	·
